According to paper PMC3330681 (Scientific Reports, 2012):

Assays:
Assay type in all cases: cell-based
[1] = target: T1, GPR35 (Homo sapiens, UniProt Q9HC97); assay: Dynamic mass redistribution; details: for DMR signal in DMR agonism profiling (in words): doses up to 1 mM
[2] = target: T1, GPR35; assay: Tango β-arrestin translocation gene reporter assay in U2OS-GPR35-bla cells; details: for Efficacy Tango (maximal response): normalized to maximal response of zaprinast within the same plate
[3] = target: T1, GPR35; assay: Receptor internalization assay; details: HT-29, 1 hr; 50 μM gentisate, 2 mM L-DOPA, 50 μM DHICA, 500 μM DOPAC, 5 μM reverse T3, 200 μM T4, 50 μM 3-nitrotyrosine
Procedure, shortened: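 HT-29 cells (McCoy's 5a, 10% FBS, 37°C/5% CO2) were seeded on chamber slides at 10,000 cells/well for 24 hrs, then given a test compound at a fixed dose or DMSO vehicle for 1 hr at 37°C. Cells were fixed in 4% formaldehyde, permeabilized, and stained with intracellular-domain anti-GPR35 (1:500, 24 hrs) and an Alexa Fluor 594 secondary. Confocal imaging followed.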

[4] = target: T1, GPR35; assay: DMR antagonist assay: SPB05142 blocking the agonist-induced DMR in HT-29 cells; details: for DMR of the agonist in the presence of 64 μM SPB05142: HT-29 cells
Procedure, shortened: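 HT-29 cells in McCoy's 5a with 10% FBS were grown overnight to confluence on resonant waveguide biosensor plates, washed into HBSS and equilibrated 1 hr at 26°C. GPR35 antagonist pretreatment lasted 1 hr, then baseline, then agonist at a fixed dose. DMR was recorded for about 1 hr and background-corrected.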

[5] = U2OS-GPR35-bla cells, β-arrestin translocation
[6] = DMR agonism, HT-29 cells, maximal DMR amplitude within 1 hr

T1 sequence (Q9HC97 whole entry): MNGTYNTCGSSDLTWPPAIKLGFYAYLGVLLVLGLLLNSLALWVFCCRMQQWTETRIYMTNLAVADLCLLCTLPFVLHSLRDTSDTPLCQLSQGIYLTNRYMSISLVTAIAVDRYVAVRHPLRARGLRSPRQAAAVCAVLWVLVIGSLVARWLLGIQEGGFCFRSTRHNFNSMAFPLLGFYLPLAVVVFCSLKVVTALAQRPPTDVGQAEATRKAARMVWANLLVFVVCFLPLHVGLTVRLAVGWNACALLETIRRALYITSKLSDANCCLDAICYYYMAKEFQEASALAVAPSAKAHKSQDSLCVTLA

Compound | EC50 [1] | Efficacy DMR (maximal response) ([1]; HT-29 cells) | DMR signal in DMR agonism profiling (in words) ([1]; HT-29 cells) | EC50 Tango [2, 5] | EC50 [2] | Efficacy Tango (maximal response) ([2]; U2OS-GPR35-bla cells) | EC50 DMR [1, 6] | other results
N[C@@H](Cc1ccc(O)c(O)c1)C(=O)O [L-DOPA, 3,4-dihydroxy-L-phenylalanine, reference compound] | > 500 µM | Off-target | did not reach a saturated level up to 1 mM | Inactive | – | – | – | GPR35 internalization [3]: obvious internalization
N[C@@H](Cc1cc(I)c(Oc2cc(I)c(O)c(I)c2)c(I)c1)C(=O)O [L-Thyroxine (T4), L-thyroxine, reference compound] | > 500 µM | >100 pm | – | – | > 500 µM | >20 % Zaprinast | – | –
N[C@@H](Cc1ccc(Oc2cc(I)c(O)c(I)c2)c(I)c1)C(=O)O [Reverse T3, 3,3′,5′-triiodothyronine] | 5.89 ± 0.39 µM | 276±12 pm | clear dose-dependent DMR | – | 108 ± 9 µM | 108 % Zaprinast | – | Activity in Tango β-arrestin translocation assay (in words) ([2]; U2OS-GPR35-bla cells): full agonist; GPR35 internalization [3]: obvious internalization
N[C@@H](Cc1cc(I)c(O)c(I)c1)C(=O)O [3,5-Diiodo-L-tyrosine, 3,5-diiodo-L-tyrosine] | 304 ± 45 µM | 254±19 pm | clear dose-dependent DMR | Inactive | – | – | – | –
N[C@@H](Cc1ccc(O)c([N+](=O)[O-])c1)C(=O)O [3-Nitro-L-tyrosine, 3-nitro-L-tyrosine] | 142 ± 27 µM | 330±13 pm | robust DMR signal | – | > 500 µM | >20 % Zaprinast | – | Activity in Tango β-arrestin translocation assay (in words) ([2]; U2OS-GPR35-bla cells): able to result in β-arrestin translocation
O=C(/C=C/c1ccc(O)c(O)c1)O[C@H](Cc1ccc(O)c(O)c1)C(=O)O [Rosmarinate, rosmarinate] | 29.4 ± 2.7 µM | 320±11 pm | active | – | 169 ± 17 µM | 63 % Zaprinast | – | –
CCOC(=O)Cc1ccc(O)c(OC)c1 [Ethyl homovanillate, ethyl homovanillate] | – | – | – | – | – | – | Inactive | –
COC(=O)c1cnn(-c2ccc(F)cc2F)c1C=NNC(=S)NC(C)(C)C [SPB05142, methyl-5-[(tert-butylcarbamothioylhydrazinylidene)-methyl]-1-(2,4-difluorophenyl)-pyrazole-4-carboxylate, reference compound] | – | – | little or no DMR signal | – | – | – | – | Activity in Tango β-arrestin translocation assay (in words) ([2]; U2OS-GPR35-bla cells): inactive; Inhibition by SPB05142 of the DMR of DOPA ([4]; HT-29, agonist at EC50 to EC80): partially inhibited; Inhibition by SPB05142 of the DMR arising from all other eleven agonists ([4]; HT-29, each agonist at EC50 to EC80): dose-dependently inhibited; IC50 Antagonist (SPB05142 to block the DMR of the agonist) ([4]; against homogentisate, HT-29): No inhibition
NC(Cc1ccc(O)cc1)C(=O)O (racemic) [DL-Tyrosine, DL-tyrosine] | – | – | – | Inactive | – | – | Inactive | –
N[C@@H](Cc1ccc(O)c(I)c1)C(=O)O [3-Iodo-L-tyrosine, 3-iodo-L-tyrosine] | > 500 µM | >50 pm | – | Inactive | – | – | – | DMR signal at 1 mM (in words) ([1]; HT-29 cells, 1 mM): small but detectable DMR
OCC(O)c1ccc(O)c(O)c1 (stereo not drawn) [DHPG, 3,4-dihydroxyphenylglycol] | 239 ± 37 µM | 310±12 pm | active | – | 563 ± 67 µM | 18 % Zaprinast | – | DMR of the agonist in the presence of 64 μM SPB05142 [4]: residual DMR signal
N[C@@H](Cc1ccccc1)C(=O)O [L-Phenylalanine, L-phenylalanine] | – | – | – | Inactive | – | – | Inactive | –
O=C(O)c1cccnc1Nc1cccc(C(F)(F)F)c1 [Niflumic acid, reference compound] | – | 223±11 pm | – | – | – | 39 % Zaprinast | – | –
O=C(O)c1cc2cc(O)c(O)cc2[nH]1 [DHICA, 5,6-dihydroxyindole-2-carboxylic acid] | 24.2 ± 2.7 µM | 310±11 pm | clear dose-dependent and saturable DMR | – | 22.9 ± 1.6 µM | 75 % Zaprinast | – | Activity in Tango β-arrestin translocation assay (in words) ([2]; U2OS-GPR35-bla cells): robust FRET signal; GPR35 internalization [3]: obvious internalization
O=C(O)Cc1ccc(O)cc1 [4-Hydroxyphenylacetate, 4-hydroxyphenylacetate] | – | – | – | Inactive | – | – | Inactive | –
O=C([O-])c1cc(=O)c2c(OCC(O)COc3cccc4oc(C(=O)[O-])cc(=O)c34)cccc2o1.[Na+].[Na+] [Cromolyn disodium, reference compound] | – | 252±16 pm | – | – | – | 97 % Zaprinast | – | EC50 ([1]; read-out: EC50 DMR, DMR agonism, HT-29 cells, maximal DMR amplitude within 1 hr): 0.52 ± 0.04 µM; EC50 ([2]; read-out: EC50 Tango, U2OS-GPR35-bla cells, β-arrestin translocation): 9.67 ± 0.71 µM
NC(Cc1ccccc1)C(=O)O (racemic) [DL-Phenylalanine, DL-phenylalanine] | – | – | – | Inactive | – | – | Inactive | –
C[C@](N)(Cc1ccc(O)c(O)c1)C(=O)O [α-methyl-L-DOPA, reference compound] | – | – | – | Inactive | – | – | Inactive | –
CCCOc1ccccc1-c1nc2nn[nH]c2c(=O)[nH]1 [Zaprinast, reference compound] | – | 250±17 pm | – | – | – | 100 % Zaprinast | – | –
O=C(O)c1cc(=O)c2ccccc2[nH]1 [Kynurenic acid, reference compound] | – | 203±13 pm | – | – | > 500 µM | >60 % Zaprinast | – | –
COc1cc(CC(=O)O)ccc1O [Homovanillic acid, homovanillic acid] | – | – | – | Inactive | – | – | Inactive | –
O=C(O)Cc1ccc(O)c(O)c1 [DOPAC, 3,4-Dihydroxyphenylacetic acid] | > 500 µM | >200 pm | active | – | 106 ± 7 µM | 44 % Zaprinast | – | DMR of the agonist in the presence of 64 μM SPB05142 [4]: residual DMR signal; GPR35 internalization [3]: obvious internalization
COc1cc(CCN)ccc1O [3-Methoxytyramine, 3-methoxytyramine] | – | – | – | Inactive | – | – | Inactive | –
O=C(O)CCc1ccc(O)c(O)c1 [Dihydrocaffeic acid, 3-(3,4-dihydroxyphenyl)propionic acid] | 342 ± 41 µM | 293±12 pm | active | – | 186 ± 21 µM | 46 % Zaprinast | – | DMR of the agonist in the presence of 64 μM SPB05142 [4]: residual DMR signal
N[C@@H](Cc1ccc(O)cc1)C(=O)O [L-Tyrosine, L-tyrosine] | – | – | – | Inactive | – | – | Inactive | –
O=C([O-])/C=C/C(=O)[O-].[Na+].[Na+] [Sodium fumarate, sodium fumarate] | – | – | – | Inactive | – | – | Inactive | –
